Calls of active or inactive are those of the source. The calls are words filed in the database; no cut-off is given here.
What was measured:
Cavia porcellus [1] = species on record: Cavia porcellus; assay: Tested for contraction of guinea pig isolated urinary bladder detrusor muscle at 37 degree C; Significantly more potent than ATP; type: functional; conditions: Muscle tissue
Oryctolagus cuniculus [2] = species on record: Oryctolagus cuniculus; assay: Tested for relaxation of carbachol-contracted rabbit mesenteric artery at 37 degree C; Significantly more potent than 2MeSATP; type: functional
Cavia porcellus [3] = species on record: Cavia porcellus; assay: Tested for relaxation of carbachol-contracted guinea pig taenia coli at 37 degree C; Significantly more potent than ATP; type: functional
Oryctolagus cuniculus [4] = species on record: Oryctolagus cuniculus; assay: Tested for relaxation of carbachol-contracted rabbit aorta at 37 degree C; Significantly more potent than 2MeSATP; type: functional
[5] = Agonism at turkey erythrocyte P2Y receptor.; type: functional, Meleagris gallopavo
Procedure, shortened: (§1)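 Turkey erythrocytes labeled 18–24 h at 37 °C with 2-[3H]myo-inositol in inositol-free DMEM; ghosts made by hypotonic lysis (5 mM Na phosphate pH 7.4, 5 mM MgCl2, 1 mM EGTA). PLC assay: ~175 μg protein ghosts, 1 μM GTPγS, Hepes pH 7.0 medium with 424 μM CaCl2, 2 mM EGTA; 5 min, 30 °C; total [3H]inositol phosphates by anion exchange; K0.5 averaged from 3–8 curves.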

Cavia porcellus [6] = species on record: Cavia porcellus; assay: Tested for contraction of guinea pig vas deferens at 37 degree C; Significantly more potent than ATP; type: functional
Oryctolagus cuniculus [7] = species on record: Oryctolagus cuniculus; assay: Tested for contraction of rabbit saphenous artery produced by 1 uM alpha,beta-MeATP at 37 degree C; Not active; type: functional
Meleagris gallopavo [8] = assay: Stimulating production of inositol phosphate in turkey erythrocyte membranes at a concentration of 100 uM; Inactive; type: functional, cell membranes; procedure, shortened: as §1
Cavia porcellus [9] = species on record: Cavia porcellus; assay: Tested for contraction of guinea pig vas deferens at 37 degree C; Potency equal to ATP; type: functional
Oryctolagus cuniculus [10] = species on record: Oryctolagus cuniculus; assay: Tested for relaxation of carbachol-contracted rabbit mesenteric artery at 37 degree C; Potency equal to 2MeSATP; type: functional
Cavia porcellus [11] = species on record: Cavia porcellus; assay: Tested for contraction of guinea pig isolated urinary bladder detrusor muscle at 37 degree C; Potency equal to ATP; type: functional; conditions: Muscle tissue
Oryctolagus cuniculus [12] = species on record: Oryctolagus cuniculus; assay: Tested for relaxation of carbachol-contracted rabbit aorta at 37 degree C; More potent or equal to 2MeSATP; type: functional
Cavia porcellus [13] = species on record: Cavia porcellus; assay: Tested for contraction of guinea pig isolated urinary bladder detrusor muscle at 37 degree C; More potent than or equal to ATP; type: functional; conditions: Muscle tissue
Oryctolagus cuniculus [14] = species on record: Oryctolagus cuniculus; assay: Tested for contraction of rabbit saphenous artery produced by 1 uM alpha,beta-MeATP at 37 degree C; type: functional
Cavia porcellus [15] = species on record: Cavia porcellus; assay: Tested for contraction of guinea pig isolated urinary bladder detrusor muscle at 37 degree C; Less potent than or equal to ATP; type: functional; conditions: Muscle tissue
Meleagris gallopavo [16] = assay: Induction of inositol phosphate in turkey erythrocyte membranes at 100 uM; Inactive; type: functional, cell membranes; procedure, shortened: as §1

SMILES | Relative activity (Oryctolagus cuniculus [2]) | Relative activity (Cavia porcellus [3]) | Relative activity (Oryctolagus cuniculus [4]) | K 0.5 [5] [nM] | Relative activity (Oryctolagus cuniculus [7]) | other results
Nc1nc(SCCc2ccccc2)nc2c1ncn2C1O[C@H](COP(=O)(O)OP(=O)(O)OP(=O)(O)O)[C@@H](O)[C@H]1O (stereo partly drawn) | 6.2 | 7.1 | 6.5 | 30 | inactive | Relative activity (Cavia porcellus [1]): Active; Relative activity (Cavia porcellus [6]): Active
NCCCCCCCSc1nc(N)c2ncn(C3O[C@H](COP(=O)(O)OP(=O)(O)OP(=O)(O)O)[C@@H](O)[C@H]3O)c2n1 (stereo partly drawn) |  |  |  | 72.8 |  | 
C=CCCCCSc1nc(N)c2ncn(C3O[C@H](CO)[C@@H](O)[C@H]3O)c2n1 (stereo partly drawn) |  |  |  |  |  | Activity (Meleagris gallopavo [8]): inactive
Nc1nc(Cl)nc2c1ncn2[C@@H]1O[C@H](COP(=O)(O)OP(=O)(O)OP(=O)(O)O)[C@@H](O)[C@H]1O |  | 7.2 |  | 72 | inactive | Relative activity (Cavia porcellus [9]): Active; Relative activity (Oryctolagus cuniculus [10]): 6.2; Relative activity (Cavia porcellus [11]): Active; Relative activity (Oryctolagus cuniculus [12]): 5.8
Nc1nc(SCCCCCCCS)nc2c1ncn2C1O[C@H](COP(=O)(O)OP(=O)(O)OP(=O)(O)O)[C@@H](O)[C@H]1O (stereo partly drawn) |  |  |  | 773 |  | 
CSc1nc(N)c2ncn([C@@H]3O[C@H](COP(=O)(O)OP(=O)(O)O)[C@@H](O)[C@H]3O)c2n1 | Active |  | Active | 6 |  | 
CSc1nc(N)c2ncn([C@@H]3O[C@H](COP(=O)(O)OP(=O)(O)OP(=O)(O)O)[C@@H](O)[C@H]3O)c2n1 | 6.5 | 8 | 6.8 | 8 | inactive | Relative activity (Cavia porcellus [9]): Active; Relative activity (Cavia porcellus [11]): Active
C=CCCCCSc1nc(N)c2ncn(C3O[C@H](COP(=O)(O)OP(=O)(O)OP(=O)(O)O)[C@@H](O)[C@H]3O)c2n1 (stereo partly drawn) | 7 | 7.9 |  | 10 | inactive | Relative activity (Cavia porcellus [13]): Active; Relative activity (Cavia porcellus [9]): Active
Nc1nc(SCCc2ccc([N+](=O)[O-])cc2)nc2c1ncn2C1O[C@H](COP(=O)(O)OP(=O)(O)OP(=O)(O)O)[C@@H](O)[C@H]1O (stereo partly drawn) | 7 | 8 | 6.2 | 12 |  | Relative activity (Oryctolagus cuniculus [14]): 2.6%; Relative activity (Cavia porcellus [15]): Partially active; Relative activity (Cavia porcellus [6]): Active
N#CSCCCCCCCSc1nc(N)c2ncn(C3O[C@H](COP(=O)(O)OP(=O)(O)OP(=O)(O)O)[C@@H](O)[C@H]3O)c2n1 (stereo partly drawn) |  |  |  | 25.9 |  | 
Nc1ccc(CCSc2nc(N)c3ncn([C@@H]4O[C@H](COP(=O)(O)OP(=O)(O)OP(=O)(O)O)[C@@H](O)[C@H]4O)c3n2)cc1 |  |  |  | 1.53 |  | 
Nc1nc(SCCc2ccc([N+](=O)[O-])cc2)nc2c1ncn2C1O[C@H](CO)[C@@H](O)[C@H]1O (stereo partly drawn) |  |  |  |  |  | Activity (Meleagris gallopavo [16]): inactive

Source: ChEMBL document CHEMBL1127060 (1993)
